Results on eight compounds are retold here after ChEMBL document CHEMBL1125754, “Synthesis and antiviral activity of 9-alkoxypurines. 2. 9-(2,3-Dihydroxypropoxy)-, 9-(3,4-dihydroxybutoxy)-, and 9-(1,4-dihydroxybut-2-oxy)purines” (J Med Chem, 1991).

For test [1], the system named is Human alphaherpesvirus 2. The test can be described thus: Compound was tested for its antiviral activity against HSV-2 (MS) using plaque reduction assay. It is filed as functional, organism-based. In a few lines: (§1)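 MRC-5 cell monolayers were infected with about 50 PFU of virus. Compounds were present at various concentrations for the whole incubation; stocks were 10 mg/mL in Me2SO, diluted in culture medium. IC50 is the concentration that cut plaque count to 50% of untreated controls.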
Background: In a plaque reduction assay, fewer plaques than in the control indicate reduced infectivity or spread.

Test [2] concerns Human alphaherpesvirus 3. The test can be described thus: Compound was tested for its antiviral activity against VZV (Ellen) using plaque reduction assay. It is filed as functional, organism-based. In a few lines:
as §1

The test system of the next test is Human alphaherpesvirus 1. The test can be described thus: Compound was tested for its antiviral activity against HSV-1 (SC16) using plaque reduction assay. Type of test: functional, organism-based. In a few lines:
as §1

The test system of test [3] is Human alphaherpesvirus 3. The test can be described thus: Compound was tested for its antiviral activity against VZV(Ellen) using plaque reduction assay.
Test [4] deals with Human alphaherpesvirus 2. The test can be described thus: Compound was tested for its antiviral activity against HSV-2(MS) using plaque reduction assay. Type of test: functional, organism-based. In a few lines: as §1

The structures appear in SMILES notation.

In the case of `Nc1nc(O)c2ncn(OC[C@H](O)CO)c2n1`, the IC50 in the test on Human alphaherpesvirus 2 [1], in the test on Human alphaherpesvirus 3 [2] and with Human alphaherpesvirus 1 was greater than 415 µM throughout.
Turning to `Nc1nc(O)c2ncn(OCCC(O)CO)c2n1` (centres undefined), the IC50 with Human alphaherpesvirus 2 [1], in the test with Human alphaherpesvirus 3 [2] and with Human alphaherpesvirus 1 was greater than 390 µM in each case.
`Nc1nc(O)c2ncn(O[C@@H](CO)CCO)c2n1`: the IC50 was greater than 390 µM in the test with Human alphaherpesvirus 2 [1], greater than 390 µM with Human alphaherpesvirus 3 [2] and 390 µM in the test on Human alphaherpesvirus 1.
For the compound `Nc1nc(O)c2ncn(O[C@H](CO)CCO)c2n1`, the IC50 is greater than 390 µM in the test with Human alphaherpesvirus 2 [1], 8.3 µM with Human alphaherpesvirus 3 [2] and 36 µM with Human alphaherpesvirus 1.
For `Nc1nc(O)c2ncn(OC(CO)CCO)c2n1` (centres undefined), in that order: greater than 390 µM, 30 µM and 43 µM.
For `Nc1nc(O)c2ncn(OCC(O)CO)c2n1` (centres undefined), in that order: 2.8 µM, 154 µM and 7.9 µM.
For `Nc1nc(O)c2ncn(OC[C@@H](O)CO)c2n1`, in that order: 0.46 µM, 62 µM and 2.7 µM.
Regarding `Nc1nc2c(ncn2COCCO)c(=O)[nH]1` [ACYCLOVIR], the IC50 was found to be 15 µM with Human alphaherpesvirus 3 [3], 1.2 µM in the test on Human alphaherpesvirus 2 [4] and 4.8 µM with Human alphaherpesvirus 1.

As a reminder, the IC50 is the concentration needed to halve the response being measured. A low value points to higher potency.
